From PubChem
MrgX1 allo act: human MrgX1 positive allosteric modulation, primary screen | 310,000 tested, 0.63% active | B-score at 10 µM | AID 588675 | Q96LB2 | MrgX1-HEK293, Fluo-4 calcium flux, FDSS; active compounds read high;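 active = plate-corrected calcium response at least 3 library SD above typical, normal starting fluorescence, not activating the receptor alone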;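 note: compound read alongside a low EC10 to EC30 dose of BAM8-22 agonist; peak minus trough fluorescence over baseline measured at the second addition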
Target sequence (Q96LB2 whole entry, looked up): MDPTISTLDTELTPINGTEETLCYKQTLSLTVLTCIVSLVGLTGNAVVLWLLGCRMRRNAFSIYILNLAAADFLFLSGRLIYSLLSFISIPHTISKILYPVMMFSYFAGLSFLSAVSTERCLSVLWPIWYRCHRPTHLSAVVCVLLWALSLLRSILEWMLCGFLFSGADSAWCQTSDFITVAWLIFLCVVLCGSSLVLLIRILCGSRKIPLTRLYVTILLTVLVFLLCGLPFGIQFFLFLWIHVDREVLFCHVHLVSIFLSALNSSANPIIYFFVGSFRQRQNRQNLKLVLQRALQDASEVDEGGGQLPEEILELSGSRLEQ
RGS4 inh: inhibitors of human RGS4; P49798; 310,000 tested, 0.45% active; B-score at 10 µM; AID 463165; HEK293 M3R/RGS4 inducible, Fluo-4 calcium flux; active compounds read high; triggered by carbachol at its EC20;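 active = B-score, a plate-corrected calcium signal, over three deviations above library mean, with baseline fluorescence within five deviations of library mean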;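 note: RGS4 expression induced by doxycycline in cells with stable M3 receptor; B-score is computed from the integrated fluorescence ratio over baseline after carbachol; higher B-score means a larger calcium signal and so more RGS4 inhibition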
Target sequence (P49798 whole entry, looked up): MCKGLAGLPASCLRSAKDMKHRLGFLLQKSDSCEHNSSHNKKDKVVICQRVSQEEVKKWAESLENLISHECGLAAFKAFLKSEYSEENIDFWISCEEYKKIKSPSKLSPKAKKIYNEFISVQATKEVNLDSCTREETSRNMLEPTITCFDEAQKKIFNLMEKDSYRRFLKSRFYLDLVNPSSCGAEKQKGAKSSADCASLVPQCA
MrgX1 antagonist: human MrgX1 receptor antagonism, primary screen | 310,000 tested, 1.3% active | MRGX1-HEK293 calcium flux, Fluo-4, BAM8-22 antagonism; active compounds read low | B-score at 10 µM | Q96LB2;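 active = calcium-response B-score plate-corrected more than 3 library SD below zero, starting fluorescence within 5 deviations, no agonist response on first addition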;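 note: peak minus trough fluorescence over baseline after final BAM8-22 challenge near maximal dose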
MrgX1 agonist: activates human MrgX1 receptor signaling; MrgX1-HEK293 cells, Fluo-4 calcium fluorescence, agonist mode; active compounds read high; B-score at 10 µM; 310,000 tested, 0.44% active; AID 588627;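 active = calcium response B-score plate-corrected fluorescence ratio at least 3 library SD, with starting fluorescence B-score inside 5 SD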
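System: HEK293 cells stably expressing human MrgX1 receptor; Dosing: test compound in the initial addition of three; Schedule: overnight plating, then 30 min 37 °C plus 30 min room-temperature dye loading; Detection: kinetic calcium dye fluorescence, Fluo-4 NW; Controls: per-plate positive and negative controls for Z′ factor.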
RGS4 act: RGS4 potentiation or activation; AID 463111; HEK293 M3R/inducible RGS4, carbachol calcium flux Fluo4; active compounds read low; 310,000 tested, 0.92% active; B-score at 10 µM;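 active = B-score of the integrated calcium signal more than 4 SD below the library mean, with starting fluorescence not abnormally high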;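 note: negative B-score means reduced calcium response which marks RGS4 activation or potentiation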
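test system = HEK293 cells with stable M3R and inducible RGS4 | schedule = recording 10 s baseline at 1 Hz, 100 s post-agonist | technique = Fluo4-AM (2 µM) calcium-flux fluorescence, kinetic read | measure = Agonist-evoked peak-minus-minimum fluorescence over baseline, integrated ratio, B score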
Hits are given with their value; i = inactive. In the library only some 3.5% were active in any assay of this set; here they are far more common.

SMILES	MrgX1 allo act	RGS4 inh	MrgX1 antagonist	MrgX1 agonist	RGS4 act
Cc1ccc(C2NC(c3ccc(C)cc3)C(C)C(=NO)C2C)cc1 (stereo not drawn)	12	i	i	i	i
CC1=C(C#N)C(=O)N(C2CCS(=O)(=O)C2)C(=O)/C1=C\c1ccco1 (stereo not drawn)	i	i	i	i	i
CSc1ccc(/C=C2\C(=N)N3N=C(CC(=O)N4CCCCC4)SC3=NC2=O)cc1	i	i	i	38	i
O=C(O)COc1ccc(/C=C/c2nc3ccc([N+](=O)[O-])cc3s2)cc1	i	i	-4.78	i	i
O=C(c1ccco1)N1CCN(C(c2cccs2)c2nnnn2C2CCCCC2)CC1 (stereo not drawn)	i	i	i	i	-7.6
CC(=O)NC1C(=O)N(CCN2CCOCC2)c2ccc(C)cc21 (stereo not drawn)	i	i	-6.1	i	i
Cc1ccc(NC(=O)CN(C)C(=O)c2nn(C)c(=O)c3ccccc23)cc1	i	i	i	i	i
OC(CC#CCN1CCCCC1)(c1ccccc1)c1ccccc1	i	i	i	i	-7.5
Cc1ccc(-c2cc(C(=O)Nc3ccccc3C)c3ccccc3n2)o1	i	i	-4.77	i	i
Cc1cccc(C(=O)N[C@H](C(=O)Nc2nc(C)cs2)C(C)C)c1	i	i	i	i	i
O=C(CCN1C(=O)c2ccccc2S1(=O)=O)N1CCN(c2ccccc2)CC1	i	i	i	i	i
Cc1ccc(C(=O)N/N=C\c2ccc(OC(=O)c3cccc(F)c3)cc2)cn1	i	i	i	i	i
Cc1occc1C(=O)NC(C)C1CCCO1 (stereo not drawn)	i	i	-9.3	i	i
Cc1ccc(C2CC2c2n[nH]c(=S)n2-c2cccc(Cl)c2)cc1 (stereo not drawn)	i	i	i	i	i
c1cc2c3c(cccc3c1)C(N1CCCCC1)=N2	i	i	i	i	i
CN(C(=O)Cn1cccc1C1=NC(c2ccccc2)CO1)c1ccccc1 (stereo not drawn)	i	i	i	i	i
O=C(CSc1ccccc1)NCC1(N2CCCCC2)CCCCC1	i	i	i	i	i
Cn1cc(S(=O)(=O)N2CCOCC2)cc1C(=O)NCc1ccccc1Cl	i	i	i	i	i
COc1cc(/C=C2\SC(=Nc3ccccc3)N(Cc3ccco3)C2=O)ccc1OC(C)C(=O)O (stereo not drawn)	i	i	i	i	i
Cc1cc(N2CCC(C)CC2)n2ncc(-c3ccccc3)c2n1	i	i	i	i	-7.34
COc1ccccc1NS(=O)(=O)c1ccc(C)c(C(=O)NCCCN2CCCC2=O)c1	i	i	-9.1	i	i
CC(Nc1nc(-c2cccnc2)nc2ccccc12)c1ccc(F)cc1 (stereo not drawn)	i	i	i	i	-7.1
COCCOC(=O)/C(=C\c1cc(C(C)(C)C)c(O)c(C(C)(C)C)c1)C(C)=O	6.62	i	i	i	i
CCOC(=O)c1cnn(-c2cccc(Cl)c2)c1N	i	i	i	i	i
CC(C)Sc1cc(N2CCCC2)nc(-c2ccccc2Cl)n1	i	i	i	i	i
SMILES	MrgX1 allo act	RGS4 inh	MrgX1 antagonist	MrgX1 agonist	RGS4 act
O=C(/C=C/c1cccc([N+](=O)[O-])c1)N1CCN(c2ccccn2)CC1	i	i	i	i	i
COc1ccc(/C=N/NC(=O)CNC(=O)c2ccncc2)cc1OC	i	i	i	i	i
O=C(Nc1cc(Sc2ccccn2)cc([N+](=O)[O-])c1)c1ccc(Cl)cc1	i	i	-6.11	i	-8
CCOC(=O)C1CCN(c2cc3c(cc2NC(=O)c2ccccc2OCC)n(C)c(=O)n3C)CC1	i	i	i	i	-7.8
COc1ccc(NC(=O)Cc2nnc(SCC(=O)Nc3ccc(F)cc3)n2C)cc1	i	i	i	i	i
O=C(Cc1ccsc1)NNC(=O)c1ccc(F)cc1	i	i	i	i	i
COc1ccc(-n2c3c(cc(C#N)c2=O)C(=O)CCC3)cc1	11	i	i	i	i
COc1ccc(-c2noc(CNC(=O)c3ccoc3C)n2)cc1OC	i	i	i	i	i
CC(C)(C)C(=O)COC(=O)c1c2c(nc3ccccc13)CCC2	i	i	i	i	i
Cc1nc2ccccc2c2oc(C(=O)N3CCN(c4ccc([N+](=O)[O-])cc4)CC3)cc12	6.6	i	i	i	i
Cn1cc(CN2CCC(n3nccc3NC(=O)Cc3ccccc3)CC2)cn1	i	i	i	i	i
N#C/C(=C\c1ccc(N2CCCCC2)o1)C(=O)Nc1cccc(Br)c1	i	i	i	53	i
CSc1ccc(CCNC(=O)c2ccc(CS(=O)Cc3ccccc3Cl)o2)cc1 (stereo not drawn)	i	i	-6	i	i
COc1ccc(NC(=S)N2CCC(NC(=O)c3cccc(C)c3)CC2)cc1	i	i	i	i	i
N#C/C(N=Nc1ccccc1O)=N\Nc1ccccc1O	i	i	i	i	i
COC(=O)c1ccc(NC(=S)NC2CCCCC2)cc1	i	i	i	i	i
Cc1cccn2c(=O)nc(SCC(=O)NC3CCCC3)nc12	i	i	i	i	i
CCOc1cc(/C=C2\SC(=S)N(NS(=O)(=O)c3ccccc3)C2=O)ccc1O	i	i	i	34	i
CC(=O)Nc1ccc(-c2ccc(NC(C)=O)cc2)cc1	i	i	i	i	i
Cc1nn2c(N3CCCC3)cc(C(C)C)nc2c1-c1ccccc1	i	i	i	i	-7.1
C/C(=N/NC(=O)c1nnn(-c2nonc2N)c1COc1ccccc1)c1ccccc1	i	i	i	i	i
Cc1cccc(C(=O)OCC(=O)Nc2c(C)nn(-c3ccccc3)c2C)c1O	i	i	i	i	i
Cn1c(CN2CCCCC2)nc2cc(NC(=O)c3ccc(Cl)cc3)ccc21	i	i	i	i	i
COc1ccc(-c2cc(C(F)(F)F)c3c(n2)sc2c(O)cc(=O)[nH]c23)c(OC)c1	i	i	i	39	i
COCC(C)NC(=O)CSc1nc2ccccc2n1CCc1ccccc1 (stereo not drawn)	i	i	i	28	i
CCOCCCN(C(=O)c1snc(C(N)=O)c1N)C(C(=O)NC1CCCC1)c1ccc(O)cc1 (stereo not drawn)	i	i	i	i	i
CC1=CCC2C(=O)N(c3cccc(C(=O)Nc4ccccc4Cl)c3)C(=O)C2C1 (stereo not drawn)	i	i	i	i	i
CCOC(=O)CC1(NC(=O)C2CCC(=O)N(Cc3ccccc3F)C2)CCCCC1 (stereo not drawn)	i	i	i	i	i
